One block for each substance: values may come before it.
What was measured:
[1] = molecular target: insulin receptor (IR) (Homo sapiens, UniProt P06213); assay: IR affinity relative to HI; format: binding
[2] = tested on: extracellular-regulated kinase (ERK); assay: Phospho-ERK in CHO-hIR cells; format: cell-based, Chinese Hamster; details: HSA 0.1%, n=3; for EC50: read-out: EC50 (nM) Mean (95% CI), Phospho-ERK in CHO-hIR cells
[3] = tested on: protein kinase B (AKT); assay: Phospho-AKT in CHO-hIR cells; format: cell-based, Chinese Hamster; details: read-out: EC50 (nM) Mean (95% CI), Phospho-AKT in CHO-hIR cells; HSA 0.1%, n=3
[4] = tested on: rat hepatocytes; assay: Glycogen accumulation in rat hepatocytes; format: cell-based; details: for EC50: read-out: EC50 (nM) Mean (95% CI), Glycogen accumulation in rat hepatocytes, n=7, geometric mean
Method in brief: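 Hepatocytes are isolated from rat by two-step collagenase perfusion. […] Determine cellular glycogen as glucose released after amyloglucosidase digestion.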

[5] = molecular target: Human IR-A (Homo sapiens, UniProt P06213); assay: Human IR-A binding, competition scintillation proximity assay; details: n=3
[6] = molecular target: Human IR-B (Homo sapiens, UniProt P06213); assay: Human IR-B binding, competition scintillation proximity assay; details: n=3
[7] = molecular target: Human IGF-1R (Homo sapiens, UniProt P08069); assay: Human IGF-1R binding, competition scintillation proximity assay; details: HSA 0%, n=4
Sequence of Human IGF-1R (P08069 31-736 limits assumed): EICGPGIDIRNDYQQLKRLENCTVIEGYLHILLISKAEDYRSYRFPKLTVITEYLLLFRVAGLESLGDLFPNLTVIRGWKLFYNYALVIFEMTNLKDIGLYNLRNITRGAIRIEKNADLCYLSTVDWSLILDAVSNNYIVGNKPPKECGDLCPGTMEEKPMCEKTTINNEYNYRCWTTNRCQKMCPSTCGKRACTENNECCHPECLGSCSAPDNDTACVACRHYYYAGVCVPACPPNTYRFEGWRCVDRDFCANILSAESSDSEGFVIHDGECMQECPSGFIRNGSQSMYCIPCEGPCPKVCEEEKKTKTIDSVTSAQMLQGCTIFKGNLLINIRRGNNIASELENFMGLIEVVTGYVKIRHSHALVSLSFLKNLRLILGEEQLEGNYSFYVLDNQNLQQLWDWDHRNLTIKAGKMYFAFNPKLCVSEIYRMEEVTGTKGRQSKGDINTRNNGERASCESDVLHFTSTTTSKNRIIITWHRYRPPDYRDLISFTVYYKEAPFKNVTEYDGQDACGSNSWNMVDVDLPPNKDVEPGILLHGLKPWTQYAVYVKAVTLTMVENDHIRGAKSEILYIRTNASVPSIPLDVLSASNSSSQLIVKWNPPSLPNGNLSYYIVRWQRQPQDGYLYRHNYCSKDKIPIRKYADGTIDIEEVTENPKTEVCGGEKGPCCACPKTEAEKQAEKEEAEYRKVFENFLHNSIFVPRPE
Sequence of Human IGF-1R (P08069 741-1367 partner limits assumed): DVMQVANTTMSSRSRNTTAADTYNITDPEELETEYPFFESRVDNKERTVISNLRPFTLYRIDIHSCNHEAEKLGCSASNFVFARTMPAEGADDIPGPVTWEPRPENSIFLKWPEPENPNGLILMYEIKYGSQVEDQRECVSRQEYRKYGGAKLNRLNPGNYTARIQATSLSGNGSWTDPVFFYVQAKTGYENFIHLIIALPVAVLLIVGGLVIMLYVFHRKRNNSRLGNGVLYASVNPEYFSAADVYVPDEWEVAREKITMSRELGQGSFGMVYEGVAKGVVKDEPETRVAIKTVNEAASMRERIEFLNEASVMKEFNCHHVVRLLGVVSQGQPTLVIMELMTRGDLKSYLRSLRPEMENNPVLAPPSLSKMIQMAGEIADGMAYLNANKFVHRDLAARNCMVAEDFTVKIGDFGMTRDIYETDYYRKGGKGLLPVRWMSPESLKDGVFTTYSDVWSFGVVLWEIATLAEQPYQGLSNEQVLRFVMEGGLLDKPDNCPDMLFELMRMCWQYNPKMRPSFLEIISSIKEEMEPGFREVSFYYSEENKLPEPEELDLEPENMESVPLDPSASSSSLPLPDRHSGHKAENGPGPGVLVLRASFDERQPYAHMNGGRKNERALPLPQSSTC

[8] = molecular target: human insulin receptors (hIRs) (Homo sapiens, UniProt P06213); assay: IR phosphorylation in CHO-hIR cells; format: cell-based
[9] = tested on: primary rat adipocytes; assay: Lipogenesis in rat adipocytes; format: cell-based; details: HSA 0.1%, n=4
[10] = tested on: L6-hIR cells; assay: Glycogen synthesis in rat L6-hIR cells; format: cell-based; details: HSA 0.1%, n=4
Method in brief: (§1)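 L6-hIR cells are a rat skeletal myoblast L6 line stably transfected with the A isoform of human IR. MCF-7 is a human mammary adenocarcinoma line.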

[11] = tested on: MCF-7 cells; assay: Glycogen synthesis in human MCF-7 cells; format: cell-based; details: HSA 0%, n=5
Method in brief: as §1

[12] = tested on: L6-hIR cells; assay: DNA synthesis; format: cell-based, rat; details: HSA 0%, n=5
[13] = tested on: MCF-7 cells; assay: DNA synthesis; format: cell-based, human; details: HSA 0%, n=4
[14] = tested on: COLO-205 cells; assay: DNA synthesis; format: cell-based, human; details: HSA 0%, n=3
[15] = tested on: HMEC cells; assay: DNA synthesis; format: cell-based, human; details: HSA 0%, n=7
[16] = Clinical pharmacology trial: pharmacokinetics, total serum insulin icodec; format: in vivo, human
Method in brief: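 Randomized, double-blind, double-dummy, active-controlled, multiple-dose escalation trial in adults aged 18–64 with type 2 diabetes on insulin (HbA1c ≤9.0%). Participants received once-weekly s.c. thigh injections at 12, 20 or 24 nmol/kg (one dose per cohort) for 5 weeks, at ~20:00. Total serum test compound (free plus albumin-bound) was measured by a specific assay at prespecified times, from predose to 36 days after the last dose.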

[17] = tested on: individuals with type 2 diabetes; assay: Clinical pharmacology trial: safety assessments; format: in vivo, human
Method in brief: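 Dose-escalation trial in type 2 diabetes. Three sequential cohorts received once-weekly s.c. thigh injections at 12, 20 or 24 nmol/kg with once-daily placebo for 5 weeks. Safety covered adverse events, hypoglycemic episodes, injection site reactions, vital signs, physical examination, clinical laboratory tests and ECG. An internal safety group reviewed blinded interim data before each escalation.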

IR affinity relative to HI ([1]; relative to HI): 22%
Substance: B16H: individual amino acid substitution TyrB16His in human insulin

influence on the IR affinity ([1]; deletion of threonine in position B30 of HI): no influence
Substance: desB30: human insulin with the threonine in position B30 deleted

EC50 [2]: 1.02 nM
EC50 [3]: 0.15 nM
Substance: human insulin [reference compound]
EC50 ([4]; HSA 0%): 0.28 nM

IC50 (%) Insulin icodec relative to human insulin Mean (95% CI), Human IR-A binding ([5]; HSA 0%): 0.50%
IC50 (%) Insulin icodec relative to human insulin Mean (95% CI), Human IR-A binding ([5]; HSA 1.5%): 0.03%
IC50 (%) Insulin icodec relative to human insulin Mean (95% CI), Human IR-B binding ([6]; HSA 0%): 0.78%
IC50 (%) Insulin icodec relative to human insulin Mean (95% CI), Human IR-B binding ([6]; HSA 1.5%): 0.03%
IC50 (%) Insulin icodec relative to human insulin Mean (95% CI), Human IGF-1R binding [7]: 0.14%
agonism at IRs (activation of IRs and downstream AKT and ERK) ([8]; CHO-hIR cells, 0.1% HSA, in a similar manner as HI): full agonist
EC50 (%) Insulin icodec relative to human insulin Mean (95% CI), IR phosphorylation in CHO-hIR cells ([8]; HSA 0.1%, n=3): 0.21%
EC50 (%) Insulin icodec relative to human insulin Mean (95% CI), Phospho-ERK in CHO-hIR cells [2]: 0.39%
EC50 [2]: 271 nM
EC50 [3]: 245 nM
EC50 (%) Insulin icodec relative to human insulin Mean (95% CI), Lipogenesis in rat adipocytes [9]: 0.029%
EC50 (%) Insulin icodec relative to human insulin Mean (95% CI), Glycogen accumulation in rat hepatocytes ([4]; HSA 0%, n=7): 4.3%
EC50 (%) Insulin icodec relative to human insulin Mean (95% CI), Glycogen accumulation in rat hepatocytes ([4]; HSA 0.1%, n=8): 0.24%
EC50 (%) Insulin icodec relative to human insulin Mean (95% CI), Glycogen synthesis in human MCF-7 cells [11]: 0.26%
EC50 (%) Insulin icodec relative to human insulin Mean (95% CI), DNA synthesis in human MCF-7 cells [13]: 0.5%
EC50 (%) Insulin icodec relative to human insulin Mean (95% CI), DNA synthesis in human COLO-205 cells [14]: 2.0%
EC50 (%) Insulin icodec relative to human insulin Mean (95% CI), DNA synthesis in human HMEC cells [15]: 0.2%
Substance: insulin icodec
EC50 ([4]; HSA 0%): 6.4 nM
EC50 (%) Insulin icodec relative to human insulin Mean (95% CI), Glycogen synthesis in rat L6-hIR cells [10]: 0.52%
EC50 (%) Insulin icodec relative to human insulin Mean (95% CI), DNA synthesis in rat L6-hIR cells [12]: 0.6%
time to maximum concentration (median tmax) ([16]; type 2 diabetes, once-weekly s.c. dosing): 16 h
maximum serum concentration at steady state ([16]; week 5 of once-weekly dosing): < 500 nmol/L
adverse events, number of events ([17]; 12 nmol/kg once weekly, n=13): 33 events
adverse events, number of individuals with events ([17]; 12 nmol/kg once weekly, n=13): 13 individuals
adverse events, number of events ([17]; 20 nmol/kg once weekly, n=13): 19 events
adverse events, number of individuals with events ([17]; 20 nmol/kg once weekly, n=13): 9 individuals
adverse events, number of events ([17]; 24 nmol/kg once weekly, n=12): 23 events
adverse events, number of individuals with events ([17]; 24 nmol/kg once weekly, n=12): 9 individuals
serious or severe adverse events, severe hypoglycemic episodes, injection site reactions or clinically significant findings in vital signs, physical examination, clinical laboratory assessments or ECG ([17]; 12, 20, 24 nmol/kg once weekly for 5 weeks): No serious or severe adverse events
tolerability ([17]; 12, 20, 24 nmol/kg once weekly for 5 weeks, type 2 diabetes): well tolerated
